Source: ChEMBL document CHEMBL3046367, “Potent and specific bactericidal effect of juglone (5-hydroxy-1,4-naphthoquinone) on the fire blight pathogen Erwinia amylovora” (J Agric Food Chem, 2012)
≈ marks a conversion by molar mass, not a printed value. Calls of active or inactive are those of the source. No cut-off for these calls is given here.

Legend:
Erwinia amylovora [1] = assay: Bactericidal activity against Erwinia amylovora 295/93 assessed as growth inhibition in King's B full medium measured at pH 7.2 after overnight incubation by suspension culture assay; assay type: functional
Outline: (§1)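 Growth inhibition in suspension culture in King's B medium (peptone, K2HPO4, MgSO4, glycerol; pH 7.2). Overnight culture diluted to OD600 0.2, compound added from stocks in ethanol or DMSO (up to 5% v/v) beside solvent controls; 28 °C, 200 rpm; OD600 read at 0–8 h every 2 h and at 15 or 24 h. MIC = lowest concentration giving complete growth inhibition after overnight incubation; at least triplicate.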

Erwinia amylovora [2] = assay: Bactericidal activity against Erwinia amylovora bv.4 assessed as growth inhibition after 10 min; assay type: functional; details: bv.4, 10 min
Erwinia amylovora [3] = assay: Bactericidal activity against Erwinia amylovora 657 assessed as growth inhibition at pH 7.2 by suspension culture assay; assay type: functional; outline: as §1
Erwinia amylovora [4] = assay: Bactericidal activity against Erwinia amylovora 797 assessed as growth inhibition at pH 7.2 by suspension culture assay; assay type: functional; outline: as §1
Erwinia amylovora [5] = assay: Bactericidal activity against Erwinia amylovora 363 assessed as growth inhibition at pH 7.2 by suspension culture assay; assay type: functional; outline: as §1
Erwinia amylovora [6] = assay: Bactericidal activity against Erwinia amylovora 295/93 assessed as colony growth inhibition at 25 uM at pH 4.5 by plating assay in presence of 0.5 mg/l mushroom tyrosinase; assay type: functional, organism-based
[7] = system: Pectobacterium carotovorum; assay: Bactericidal activity against Pectobacterium carotovorum NCPB 312 assessed as growth inhibition at pH 7.2 by suspension culture assay; assay type: functional; outline: as §1
Erwinia amylovora [8] = assay: Bactericidal activity against Erwinia amylovora 295/93 assessed as growth inhibition at 10 uM preincubated for 1 hr with UV/visible light by suspension culture assay; assay type: functional, organism-based
Outline: (§2)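 1 mM stock in ethanol exposed for 1 h to bright sunlight (UV plus visible) or to sunlight behind a UV-blocking glass screen; dark-kept solution as control. Added at nominal 10 μM to growing E. amylovora suspension cultures; growth followed by OD600.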

Erwinia piriflorinigrans = assay: Bactericidal activity against Erwinia piriflorinigrans 5888 assessed as growth inhibition at pH 7.2 by suspension culture assay; assay type: functional; outline: as §1
Bacillus subtilis = assay: Bactericidal activity against Bacillus subtilis NCTC 10315 assessed as growth inhibition at pH 7.2 by suspension culture assay; assay type: functional; outline: as §1
Erwinia amylovora [9] = assay: Bactericidal activity against Erwinia amylovora 513 assessed as growth inhibition at pH 7.2 by suspension culture assay; assay type: functional; outline: as §1
Pseudomonas fluorescens = assay: Bactericidal activity against Pseudomonas fluorescens A506 assessed as growth inhibition at pH 7.2 by suspension culture assay; assay type: functional; outline: as §1
[10] = Activity of Agaricus bisporus (mushroom) tyrosinase assessed as drug oxidation by photometric analysis; assay type: ADME
Erwinia amylovora [11] = assay: Bactericidal activity against Erwinia amylovora 237R assessed as growth inhibition at pH 7.2 by suspension culture assay; assay type: functional; outline: as §1
Erwinia amylovora [12] = assay: Bactericidal activity against Erwinia amylovora 792 assessed as growth inhibition at pH 7.2 by suspension culture assay; assay type: functional; outline: as §1
Erwinia amylovora [13] = assay: Bactericidal activity against 2x10^8 CFU/mL Erwinia amylovora 295/93 cells assessed as late restarting of growth from surviving cells at <10 uM by suspension culture assay; assay type: functional, organism-based
Erwinia amylovora [14] = assay: Bactericidal activity against Erwinia amylovora 295/93 assessed as inhibition of bacterial growth under infection conditions in hrp gene expression inducing medium at pH 7.0 after overnight incubation by suspension culture assay; assay type: functional
Outline: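 E. amylovora 295/93 started at OD600 0.2, 28 °C with shaking, OD600 followed. MIC = lowest concentration completely inhibiting growth after overnight incubation, beside solvent controls.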

Erwinia amylovora [15] = assay: Bactericidal activity against Erwinia amylovora 295/93 at 10 uM after 30 min; assay type: functional, organism-based
Outline: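 Bactericidal versus bacteriostatic test: about 10^5 E. amylovora cells in suspension culture exposed to 10 μM for 30 min, then plated on King's B medium to check for surviving colonies.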

Erwinia billingiae = assay: Bactericidal activity against Erwinia billingiae 6830 assessed as growth inhibition at pH 7.2 by suspension culture assay; assay type: functional; outline: as §1
Erwinia amylovora [16] = assay: Bactericidal activity against Erwinia amylovora 295/93 assessed as growth inhibition at pH 4.5 after overnight incubation by suspension culture assay; assay type: functional
Outline: (§3)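 E. amylovora 295/93 grown in King's B medium brought to pH values between 4 and 8 with 1 M HCl or NaOH before sterilisation. Culture set to OD600 0.2, 28 °C, 200 rpm, OD600 monitored over time; solvent controls run in parallel.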

Erwinia amylovora [17] = assay: Bactericidal activity against mixture of two strains of Erwinia amylovora 295/93 and 763 inoculated in Malus x domestica cv. Gala flowers assessed as prevention of infection at 0.01 mM applied two times at 2 hr after bacterial exposure measured after 8 to 10 days by In vitro flower inoculation assay; assay type: functional, 295/93/763
Outline: (§4)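 Gala flowers (balloon stage, from greenhouse-forced potted trees) opened on 10% sucrose at 28 °C for 24 h, in series of 20. Each inoculated with 1 μL of a 1×10^7 CFU/mL mix of strains 295/93 and 763 on the styles. After 2 h, sprayed twice with 150 μL; water as negative control. Kept at 70% humidity and 22 °C, with a water-plus-fungicide spray at day 2. Infected flowers per series scored at 8–10 days; assay valid only if water controls reached ≥50% infection.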

Erwinia amylovora [18] = assay: Bactericidal activity against Erwinia amylovora 295/93 assessed as growth inhibition applied as spray solution; assay type: functional, organism-based
Erwinia amylovora [19] = assay: Bactericidal activity against Erwinia amylovora 871 assessed as growth inhibition at pH 7.2 by suspension culture assay; assay type: functional; outline: as §1
Erwinia amylovora [20] = assay: Bactericidal activity against Erwinia amylovora 295/93 assessed as growth inhibition at 10 uM preincubated for 1 hr with visible light by suspension culture assay; assay type: functional, organism-based; outline: as §2
Erwinia amylovora [21] = assay: Bactericidal activity against Erwinia amylovora 385R assessed as growth inhibition at pH 7.2 by suspension culture assay; assay type: functional; outline: as §1
Erwinia pyrifoliae = assay: Bactericidal activity against Erwinia pyrifoliae 4171 assessed as growth inhibition at pH 7.2 by suspension culture assay; assay type: functional; outline: as §1
Erwinia amylovora [22] = assay: Bactericidal activity against Erwinia amylovora 846 assessed as growth inhibition at pH 7.2 by suspension culture assay; assay type: functional; outline: as §1
Erwinia amylovora [23] = assay: Bactericidal activity against Erwinia amylovora 562 assessed as growth inhibition at pH 7.2 by suspension culture assay; assay type: functional; outline: as §1
Escherichia coli = assay: Bactericidal activity against Escherichia coli assessed as growth inhibition at pH 7.2 by suspension culture assay; assay type: functional; outline: as §1
Erwinia amylovora [24] = assay: Bactericidal activity against Erwinia amylovora 872 assessed as growth inhibition at pH 7.2 by suspension culture assay; assay type: functional; outline: as §1
Erwinia amylovora [25] = assay: Bactericidal activity against Erwinia amylovora 894 assessed as growth inhibition at pH 7.2 by suspension culture assay; assay type: functional; outline: as §1
Erwinia amylovora [26] = assay: Bactericidal activity against Erwinia amylovora 893 assessed as growth inhibition at pH 7.2 by suspension culture assay; assay type: functional; outline: as §1
Erwinia amylovora [27] = assay: Bactericidal activity against Erwinia amylovora 295/93 assessed as growth inhibition at 2.5 uM at pH 4.0 to 8.0 by suspension culture assay; assay type: functional, organism-based; outline: as §3
Erwinia amylovora [28] = assay: Bactericidal activity against Erwinia amylovora 627 assessed as growth inhibition at pH 7.2 by suspension culture assay; assay type: functional; outline: as §1
Erwinia amylovora [29] = assay: Bactericidal activity against Erwinia amylovora 793 assessed as growth inhibition at pH 7.2 by suspension culture assay; assay type: functional; outline: as §1
Pantoea agglomerans = assay: Bactericidal activity against Pantoea agglomerans 599 assessed as growth inhibition at pH 7.2 by suspension culture assay; assay type: functional; outline: as §1
Erwinia tasmaniensis = assay: Bactericidal activity against Erwinia tasmaniensis 37/10 assessed as growth inhibition at pH 7.2 by suspension culture assay; assay type: functional; outline: as §1
Erwinia amylovora [30] = assay: Bactericidal activity against Erwinia amylovora 295/93 assessed as colony growth inhibition at 25 uM at pH 7.2 by plating assay in presence of 0.5 mg/l mushroom tyrosinase; assay type: functional, organism-based
Erwinia amylovora [31] = assay: Bactericidal activity against Erwinia amylovora 782 assessed as growth inhibition at pH 7.2 by suspension culture assay; assay type: functional; outline: as §1
Erwinia amylovora [32] = assay: Bactericidal activity against mixture of two strains of Erwinia amylovora 295/93 and 763 inoculated in Malus x domestica cv. Gala flowers assessed as prevention of infection at 0.06% applied two times at 2 hr after bacterial exposure measured after 8 to 10 days by In vitro flower inoculation assay; assay type: functional, 295/93/763; outline: as §4

CC1=C(C)C(=O)C(C)=C(C)C1=O
MIC (Erwinia amylovora [1]): inactive

COc1cc(O)c2c(c1)C(=O)c1cc(C)cc(O)c1C2=O
MIC (Erwinia amylovora [1]): inactive

Cc1cc(O)c2c(c1)C(=O)c1cc(O)cc(O)c1C2=O
MIC (Erwinia amylovora [1]): inactive

Cc1cc(O)c2c(c1)C(=O)c1cccc(O)c1C2=O
MIC (Erwinia amylovora [1]): inactive

O=C(O)c1cc(O)c2c(c1)C(=O)c1cccc(O)c1C2=O
MIC (Erwinia amylovora [1]): inactive

O=C1C(O)=C(C2=C(O)C(=O)c3ccccc3C2=O)C(=O)c2ccccc21
MIC (Erwinia amylovora [1]): inactive

O=C1c2cccc(O)c2C(=O)c2c(O)cc(CO)cc21
MIC (Erwinia amylovora [1]): inactive

O=C1c2ccccc2C(=O)c2c1cc(S(=O)(=O)O)c(O)c2O
MIC (Erwinia amylovora [1]): inactive

O=C1c2ccccc2C(=O)c2c1ccc(O)c2O
MIC (Erwinia amylovora [1]): inactive

O=C1c2ccccc2C(=O)c2ccccc21
MIC (Erwinia amylovora [1]): inactive

O=C1C=CC(=O)C=C1 [BENZOQUINONE]
MIC (Erwinia amylovora [1]): 100 µM (≈ 10.8 µg/mL)
MIC (Erwinia amylovora [2]): 10 µM (≈ 1.08 µg/mL)

O=C1C=CC(=O)c2c(O)cccc21 [JUGLONE]
MIC (Erwinia amylovora [3]): 10 µM (≈ 1.74 µg/mL)
MIC (Erwinia amylovora [4]): 20 µM (≈ 3.48 µg/mL)
MIC (Erwinia amylovora [1]): 10 µM (≈ 1.74 µg/mL)
MIC (Erwinia amylovora [5]): 20 µM (≈ 3.48 µg/mL)
growth inhibition (GI) (Erwinia amylovora [6]): Active
MIC [7]: 500 µM (≈ 87.1 µg/mL)
growth inhibition (GI) (Erwinia amylovora [8]): inactive
MIC (Erwinia piriflorinigrans): 500 µM (≈ 87.1 µg/mL)
MIC (Bacillus subtilis): 50 µM (≈ 8.71 µg/mL)
MIC (Erwinia amylovora [9]): 10 µM (≈ 1.74 µg/mL)
MIC (Pseudomonas fluorescens): > 1000 µM
Activity [10]: Active
MIC (Erwinia amylovora [11]): 10 µM (≈ 1.74 µg/mL)
MIC (Erwinia amylovora [12]): 10 µM (≈ 1.74 µg/mL)
Activity (Erwinia amylovora [13]): Active
MIC (Erwinia amylovora [14]): 5 µM (≈ 0.871 µg/mL)
Activity (Erwinia amylovora [15]): Active
MIC (Erwinia billingiae): 1000 µM (≈ 174 µg/mL)
MIC (Erwinia amylovora [16]): 2.5 µM (≈ 0.435 µg/mL)
Efficacy (Erwinia amylovora [17]): 67%
growth inhibition (GI) (Erwinia amylovora [18]): Active
MIC (Erwinia amylovora [19]): 10 µM (≈ 1.74 µg/mL)
growth inhibition (GI) (Erwinia amylovora [20]): Active
MIC (Erwinia amylovora [21]): 10 µM (≈ 1.74 µg/mL)
MIC (Erwinia pyrifoliae): 20 µM (≈ 3.48 µg/mL)
MIC (Erwinia amylovora [22]): 20 µM (≈ 3.48 µg/mL)
MIC (Erwinia amylovora [23]): 10 µM (≈ 1.74 µg/mL)
MIC (Escherichia coli): 1000 µM (≈ 174 µg/mL)
MIC (Erwinia amylovora [24]): 20 µM (≈ 3.48 µg/mL)
MIC (Erwinia amylovora [25]): 10 µM (≈ 1.74 µg/mL)
MIC (Erwinia amylovora [26]): 10 µM (≈ 1.74 µg/mL)
growth inhibition (GI) (Erwinia amylovora [27]): inactive
MIC (Erwinia amylovora [28]): 20 µM (≈ 3.48 µg/mL)
MIC (Erwinia amylovora [29]): 10 µM (≈ 1.74 µg/mL)
MIC (Pantoea agglomerans): 500 µM (≈ 87.1 µg/mL)
MIC (Erwinia tasmaniensis): 500 µM (≈ 87.1 µg/mL)
growth inhibition (GI) (Erwinia amylovora [30]): inactive
MIC (Erwinia amylovora [31]): 10 µM (≈ 1.74 µg/mL)

O=C1C=C(O)C(=O)c2ccccc21 [LAWSONE]
MIC (Erwinia amylovora [1]): 2500 µM (≈ 435 µg/mL)

CC1=CC(=O)c2ccccc2C1=O [MENADIONE]
MIC (Erwinia amylovora [1]): 250 µM (≈ 43 µg/mL)

O=C1C=CC(=O)c2c(O)ccc(O)c21 [NAPHTHAZALIN]
MIC (Erwinia amylovora [1]): 10 µM (≈ 1.9 µg/mL)

CC1=CC(=O)c2c(O)cccc2C1=O [PLUMBAGIN]
MIC (Erwinia amylovora [1]): 100 µM (≈ 18.8 µg/mL)

CC(C)=CC[C@@H](O)C1=CC(=O)c2c(O)ccc(O)c2C1=O [SHIKONIN]
MIC (Erwinia amylovora [1]): 100 µM (≈ 28.8 µg/mL)

CN[C@@H]1[C@H](O[C@H]2[C@H](O[C@H]3[C@H](O)[C@@H](O)[C@H](N=C(N)N)[C@@H](O)[C@@H]3N=C(N)N)O[C@@H](C)[C@]2(O)C=O)O[C@@H](CO)[C@H](O)[C@H]1O [STREPTOMYCIN]
MIC (Erwinia amylovora [1]): 10 µM (≈ 5.82 µg/mL)
Efficacy (Erwinia amylovora [32]): 75%
